# Runt-SMMHC FRET – Runt domain-CBFb-SMMHC interaction inhibition; 0.74% of 220,000 active; AID 1434; Q01196+Q13951; inhibition, % at 20 µM; Cerulean-Runt/Venus-CBFb-SMMHC FRET ratio 530/480, 1 h;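 active = mean inhibition across duplicate retests at 20 µM reaching about 50%, limit read from the data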;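 note: 0% = DMSO wells and 100% = wells with excess untagged CBFb-SMMHC; inhibitors lower the FRET ratio by blocking Runt binding to CBFb-SMMHC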
# Target sequence (Q01196 whole entry, looked up, the tested form may be a part): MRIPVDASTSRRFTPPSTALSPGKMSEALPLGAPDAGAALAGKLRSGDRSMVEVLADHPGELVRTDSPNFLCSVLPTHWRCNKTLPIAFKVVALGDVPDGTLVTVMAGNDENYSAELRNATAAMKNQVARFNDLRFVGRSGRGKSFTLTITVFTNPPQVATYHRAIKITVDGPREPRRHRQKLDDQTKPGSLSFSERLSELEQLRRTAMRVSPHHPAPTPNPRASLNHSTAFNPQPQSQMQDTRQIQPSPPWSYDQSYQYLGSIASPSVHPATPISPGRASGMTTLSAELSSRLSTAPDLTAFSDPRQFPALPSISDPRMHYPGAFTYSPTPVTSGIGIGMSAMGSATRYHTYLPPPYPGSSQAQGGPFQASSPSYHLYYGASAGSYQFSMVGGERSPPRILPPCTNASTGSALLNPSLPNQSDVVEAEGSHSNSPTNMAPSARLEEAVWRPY
# Target sequence (Q13951 whole entry, looked up, the tested form may be a part): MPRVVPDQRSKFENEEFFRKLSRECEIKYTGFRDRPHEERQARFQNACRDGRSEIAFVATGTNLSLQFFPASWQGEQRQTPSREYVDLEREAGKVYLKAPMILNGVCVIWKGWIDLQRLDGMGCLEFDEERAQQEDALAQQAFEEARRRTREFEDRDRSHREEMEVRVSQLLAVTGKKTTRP
# Runt-CBFb FRET – blocks binding of human RUNX1 Runt domain to CBFb; Cerulean-Runt/Venus-CBFb FRET ratio 530/480, 1 h; AID 1496; inhibition, % at 20 µM; 0.46% of 220,000 active;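 active = inhibition over about 50% at 20 µM in the single-dose screen, limit read from the data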;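 note: 0% = DMSO wells and 100% = excess unlabeled CBFb competitor control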
#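 Reagent – Venus-CBFb binding partner, 100 nM · Assay system – Cerulean-tagged RUNX1 Runt domain (FRET donor) fusion protein · Input – 100 nM per protein · Incubation – two 1 h room-temperature incubations shielded from light · Measured by – FRET fluorescence · Medium – Tris buffer pH 7.5 with salts and BSA · Benchmarks – unlabeled CBFb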
# RanGTP-Impb inh – disruptors of Ran-importin-beta complex formation – biochemical, FRET, CFP-Ran, YFP-importin-beta, homogeneous, primary screen; AID 2216; 1.1% of 300,000 active; cell-free CFP-Ran/YFP-importin-beta FRET ratio; inhibition, % (test concentration not listed);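 active = more than half of the replicate wells show a fall in the fluorescence ratio signal beyond about 16%, limit read from the data, passing the limit was not always enough; inconclusive = exactly half of the replicate wells pass the set limit; inactive = fewer than half of replicates pass the limit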;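 note: 0% = DMSO wells and 100% = Ran loaded with GDP instead of GTP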
# Hck-Nef inh – human Hck-Nef kinase inhibition. inhibition, % at 20 µM. AID 463187. Recombinant Hck-YEEI plus Nef, Z-Lyte FRET kinase assay. P08631. 0.68% of 220,000 active;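 active = Hck-Nef kinase inhibition above about 50%, limit read from the data; inactive = inhibition below that limit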;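 note: 0% = DMSO with Hck plus Nef and 100% = Hck alone without Nef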
# Hck-Nef confirm – Hck-Nef kinase inhibition, confirmation. shares compounds with Hck-Nef inh. 28% of 1,300 active. Recombinant Hck-YEEI:Nef, Z-Lyte FRET kinase assay. calls only at 10 µM;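 active = average inhibition of at least 50%, with Z-scores no higher than 3 in both the phospho-tyrosine peptide and fluorescence counterscreens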
# Active calls of the source: *; i = inactive; ? = inconclusive; / = not tested or not shown; + = active, no number. Only some compounds are listed: those with a hit (about 1.8% of all), similar ones and a draw of the others.
SMILES,Runt-SMMHC FRET,Runt-CBFb FRET,RanGTP-Impb inh,Hck-Nef inh,Hck-Nef confirm
Cc1ccc(-c2ccc(/C=N/N=C3/NC(=O)C(CC(=O)O)S3)o2)c([N+](=O)[O-])c1 (stereo unspecified),14.2,13.9,-1.1,-0.1,/
COc1cccc(N2CC(=O)N(NC(=O)c3sc4nc(C)cc(C)c4c3N)CC2=O)c1,2.5,3.5,16.0*,-3.3,/
O=C(CN(CCc1ccccc1)C(=O)c1csnn1)NC1CCCC1,-0.2,0.2,-2.4,19.7,/
CC(=O)Nc1ccc(Cl)cc1C1COC(=O)C1=N (stereo unspecified),-8.5,-5.6,19.3*,12.4,/
COc1ccc([N+](=O)[O-])cc1NC(=O)CSc1nccc(C)n1,-6.3,-0.1,-1.8,9.3,/
COc1ccc(NC(=O)CSc2c(C)nn(-c3nnc(C)c(=O)[nH]3)c2C)cc1,3.0,2.3,-0.5,108.1*,i
O=C1/C(=C/C=C/c2ccco2)SC(=S)N1c1ccc(O)cc1,4.4,29.2,-2.9,97.7*,+
COC(=O)C1=C(C)NC(=S)NC1c1ccc(-c2cccc(Cl)c2)o1 (stereo unspecified),26.2,23.6,-2.5,13.0,/
NS(=O)(=O)c1ccc(C(=O)Nc2ccc(-c3nc4cccnc4s3)cc2)cc1,-18.2,-12.8,2.8,23.2,/
COc1ccc(-c2nc(N3CCOCC3)nc3n[nH]c(N)c23)cc1,0.7,-0.1,0.5,64.3*,+
O=C1/C(=C/c2ccco2)CCc2ccccc21,5.4,12.8,2.1,100.1*,i
CC(=O)N(C(C)=O)c1ncnc2c1c(-c1ccc(Cl)cc1)nn2C(C)(C)C,-5.3,-1.5,5.3,73.5*,i
Cc1nc(N2CCN(C(=O)c3ccco3)CC2)c(C#N)c2c1CCCC2,/,/,4.6,/,/
COc1ccc(C(=O)CSc2nnc(-c3ccco3)c(-c3ccco3)n2)cc1,6.1,20.6,-1.3,85.0*,i
COc1cc(/C=C/[N+](=O)[O-])ccc1OCc1cccc(C(=O)O)c1,16.0,17.2,1.2,62.2*,i
O=C1NC(=O)/C(=C/c2ccccn2)S1,-5.5,-2.2,-3.0,19.8,/
N#Cc1ncn(-c2ccc(Oc3ccccc3)cc2)c1N,-3.2,-0.8,-0.3,73.6*,i
O=C(NCCCO)Nc1ccc2nc(-c3ccco3)c(-c3ccco3)nc2c1,-321.4,-250.2,/,2.1,/
COc1ccc(CCNc2nc(-c3sc(N)nc3C)cs2)cc1OC,7.0,5.8,-2.0,6.8,/
COc1ccc(/C=C/c2nnc(NC(=O)c3ccco3)s2)cc1,20.9,2.3,8.9,53.0*,i
Cc1c2c(=O)n(-c3nc4ccccc4s3)nc-2cc(O)n1Cc1ccccc1,-35.7,-4.0,/,84.2*,i
CN1CCc2nc(NC(=O)COc3ccc(C#N)cc3)sc2C1,59.2*,36.0,22.9*,33.2,/
COc1ccc(C(=O)n2cc(C(=O)c3cc(C)ccc3O)cn2)cc1OC,-5.9,-1.5,0.1,67.3*,+
CC(C)C(=O)n1nc(-c2cccnc2)nc1NCc1ccc(F)cc1,-1.6,-1.0,-3.2,-152.9,/
Cc1sc2ncnc(SCC(=O)Nc3nc(-c4ccc(F)c(F)c4)cs3)c2c1C,-5.5,0.8,4.3,117.4*,i
SMILES,Runt-SMMHC FRET,Runt-CBFb FRET,RanGTP-Impb inh,Hck-Nef inh,Hck-Nef confirm
CCn1c(SCC(=O)Nc2ccc(-c3nc4ccc(C)cc4s3)cc2)nnc1-c1ccccc1,11.6,-1.0,1.0,61.6*,+
CCc1ccccc1NC(=O)CC1SCCNC1=O (stereo unspecified),3.5,0.0,-4.0,16.7,/
CC(=O)Nc1sc(N/N=C/c2ccccc2F)nc1-c1ccc(C)cc1,-13.7,12.2,0.8,29.1,/
CC(=O)N=c1c(C#N)cc2c(=O)n3cccc(C)c3nc2n1Cc1ccco1,88.1*,9.6,80.3*,165.4*,i
O=C(CSc1nncc2ccccc12)N1CCCCC1,0.4,-1.1,-4.7,23.6,/
COc1ccccc1NC(=O)c1cc2c(s1)-c1ccccc1S(=O)(=O)C2,-2.0,-1.1,-1.9,52.2*,i
CN1CCc2c(sc(NC(=O)C3COc4ccccc4O3)c2C(N)=O)C1 (stereo unspecified),/,/,182.4*,/,/
CCOC(=O)/C(C#N)=C1/SC(CCO)C(=O)N1c1ccccc1 (stereo unspecified),0.1,/,-1.2,53.6*,i
COc1ccc(NC(=O)CSc2nncn2C)cc1,/,/,4.1,/,/
CCOc1ccc(Br)cc1S(=O)(=O)Nc1cccc(S(=O)(=O)N(C)c2ccccc2)c1,0.6,-0.8,6.3,-5.7,/
CCOC(=O)c1c(NC(=O)c2cccs2)sc2c1CCN(C(=O)OCC)C2,0.9,-1.9,-3.4,1.8,/
CCCCN(CC)C(=O)c1cc2cc3ccc(OC)cc3nc2o1,2.9,-5.2,58.6*,-1.0,/
CC(C)C(C(=O)O)N1C(=O)/C(=C/C=C/c2ccco2)SC1=S (stereo unspecified),11.7,24.5,-4.5,83.1*,i
CN1/C(=C\C(=O)Nc2ccc(Cl)cc2)C(C)(C)c2ccccc21,-13.9,1.6,2.7,1.7,/
O=c1c2ccccc2nc(-c2ccccc2)n1CCCN1CCOCC1,-4.0,1.5,1.8,-0.4,/
O=C(N/N=C/c1ccc([N+](=O)[O-])cc1)c1cc(-c2ccc3c(c2)OCO3)n[nH]1,-9.7,-2.4,4.0,63.6*,i
O=c1[nH]c2ccccc2nc1/C=C/c1ccc(O)cc1,-16.2,-195.8,?,18.1,/
O=C(N/N=C/c1coc2ccccc2c1=O)c1ccccc1,-1.6,0.6,0.6,87.3*,i
CCOc1cc(C2C3=C(CCCC3=O)N(CC(=O)O)C3=C2C(=O)CCC3)ccc1OC,/,/,-1.3,/,/
CCOC(=O)CNc1ncnc2nc[nH]c12,-0.2,-0.7,-4.1,-1.3,/
NC(=O)NC(c1ccccc1)c1cccc2ccccc12 (stereo unspecified),0.8,-0.6,-0.5,-0.8,/
CC1CCN(S(=O)(=O)c2nnc(NC(=O)c3ccccc3Br)s2)CC1,/,/,4.8,/,/
Cc1ccc(-c2nc(N/N=C/c3ccccc3[N+](=O)[O-])c3ccccc3n2)cc1,2.7,-1.4,-0.7,55.7*,i
CNC(=O)NC(=O)CN1C(=O)NC2(CCOc3ccccc32)C1=O (stereo unspecified),/,/,-1.1,/,/
O=c1c(-c2nc3ccccc3s2)cccn1Cc1ccccc1,32.5,11.7,9.1,8.0,/
CCCn1cc(CN2CCCC(C(=O)c3ccc4c(c3)OCO4)C2)c(C)n1 (stereo unspecified),/,/,2.6,/,/
COc1ccc2nc(C)cc(SCC(=O)Nc3c(C)cc(C)cc3C)c2c1,1.3,-1.8,0.4,50.8*,i
Cc1cc2c(s1)c1cnn(CC(=O)NCCc3ccccc3)c(=O)c1n2C,3.4,-1.4,-2.8,75.9*,i

# Bioassay records deposited in PubChem by several laboratories.
